ChEMBL document CHEMBL5260797, “N-(1-Benzyl-3,5-dimethyl-1H-pyrazol-4-yl)benzamides: Antiproliferative Activity and Effects on mTORC1 and Autophagy” (ACS Med Chem Lett, 2017)
Converted amounts (≈) assume the structure as drawn. The source made the active and inactive calls. No cut-off for these calls is given here.

Legend:
MIA PaCa-2 = experiment: Antiproliferative activity against human MIA PaCa-2 cells assessed as cell viability measured after 72 hrs by MTT assay; assay type: functional, cell-based; conditions: MIA PaCa-2, 72 h
Outline: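 MIA PaCa-2 pancreatic cancer cells; EC50 values determined in triplicate.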

[1] = Metabolic stability in mouse plasma assessed as parent compound remaining measured after 6 hrs by LC-MS/MS analysis; assay type: ADME, cell-free; conditions: read-out: Stability
[2] = Metabolic stability in human plasma assessed as parent compound remaining measured after 6 hrs by LC-MS/MS analysis; assay type: ADME, cell-free; conditions: read-out: Stability
[3] = Metabolic stability in mouse liver microsomes assessed as half life at 1 uM by LC-MS/MS analysis; assay type: ADME, Microsome
[4] = Thermodynamic aqueous solubility of the compound at pH 7.4 measured after 48 hrs by UV-spectrometry method; assay type: physicochemical; conditions: read-out: Therm_solubility
[5] = Cytotoxicity against human ARPE-19 cells assessed as cell viability measured after 72 hrs by MTT assay; assay type: toxicity, cell-based
ARPE-19 [6] = experiment: Induction of autophagy in human ARPE-19 cells assessed as increase in LC3-2 conversion at 10 uM measured after 4 hrs by Western blot analysis; assay type: functional, cell-based
Outline: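 ARPE-19 cells treated 4 h in complete medium without starvation with increasing concentrations (10, 25, 50 μM) or DMSO. LC3 detected by Western blot; LC3-II/actin ratio expressed as fold increase over DMSO control, n = 3.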

ARPE-19 [7] = experiment: Induction of autophagy in human ARPE-19 cells assessed as increase in LC3-labeled punctae at 25 uM measured after 4 hrs by immunofluorescence analysis relative to control; assay type: functional, cell-based
Outline: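 ARPE-19 cells treated 4 h at 25 μM in complete medium without starvation, or with DMSO. LC3 punctae detected by immunofluorescence, with CD63 as late endosomal/lysosomal marker.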

ARPE-19 [8] = experiment: Induction of autophagy in human ARPE-19 cells assessed as fold increase in LC3 turnover at 25 uM measured after 4 hrs by Western blot analysis; assay type: functional
Outline: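 ARPE-19 human retinal pigment epithelial cells exposed 4 h to compound or DMSO in complete medium without starvation. LC3 conversion read by Western blot as LC3-II/actin ratio and expressed as fold increase over DMSO control, n = 3.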

ARPE-19 [9] = experiment: Reduction in autophagic flux in human ARPE-19 cells at 25 uM incubated for 4 hrs in complete medium in presence of bafilomycin; assay type: functional, cell-based
Outline: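 ARPE-19 cells in full medium with 100 nM bafilomycin plus compound or DMSO. Autophagic flux read as LC3-II by Western blot.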

mTORC1 (Homo sapiens) [10] = biological target: T1, mTORC1 (Homo sapiens) (UniProt P42345+Q8N122+Q9BVC4); experiment: Inhibition of mTORC1 in human ARPE19 cells at 10 to 50 uM measured after 4 hrs by Western blot analysis related to control; assay type: cell-based; conditions: ARPE-19, dose 10-50 µM
T1 sequence (Q8N122 whole entry, looked up, other chains not shown): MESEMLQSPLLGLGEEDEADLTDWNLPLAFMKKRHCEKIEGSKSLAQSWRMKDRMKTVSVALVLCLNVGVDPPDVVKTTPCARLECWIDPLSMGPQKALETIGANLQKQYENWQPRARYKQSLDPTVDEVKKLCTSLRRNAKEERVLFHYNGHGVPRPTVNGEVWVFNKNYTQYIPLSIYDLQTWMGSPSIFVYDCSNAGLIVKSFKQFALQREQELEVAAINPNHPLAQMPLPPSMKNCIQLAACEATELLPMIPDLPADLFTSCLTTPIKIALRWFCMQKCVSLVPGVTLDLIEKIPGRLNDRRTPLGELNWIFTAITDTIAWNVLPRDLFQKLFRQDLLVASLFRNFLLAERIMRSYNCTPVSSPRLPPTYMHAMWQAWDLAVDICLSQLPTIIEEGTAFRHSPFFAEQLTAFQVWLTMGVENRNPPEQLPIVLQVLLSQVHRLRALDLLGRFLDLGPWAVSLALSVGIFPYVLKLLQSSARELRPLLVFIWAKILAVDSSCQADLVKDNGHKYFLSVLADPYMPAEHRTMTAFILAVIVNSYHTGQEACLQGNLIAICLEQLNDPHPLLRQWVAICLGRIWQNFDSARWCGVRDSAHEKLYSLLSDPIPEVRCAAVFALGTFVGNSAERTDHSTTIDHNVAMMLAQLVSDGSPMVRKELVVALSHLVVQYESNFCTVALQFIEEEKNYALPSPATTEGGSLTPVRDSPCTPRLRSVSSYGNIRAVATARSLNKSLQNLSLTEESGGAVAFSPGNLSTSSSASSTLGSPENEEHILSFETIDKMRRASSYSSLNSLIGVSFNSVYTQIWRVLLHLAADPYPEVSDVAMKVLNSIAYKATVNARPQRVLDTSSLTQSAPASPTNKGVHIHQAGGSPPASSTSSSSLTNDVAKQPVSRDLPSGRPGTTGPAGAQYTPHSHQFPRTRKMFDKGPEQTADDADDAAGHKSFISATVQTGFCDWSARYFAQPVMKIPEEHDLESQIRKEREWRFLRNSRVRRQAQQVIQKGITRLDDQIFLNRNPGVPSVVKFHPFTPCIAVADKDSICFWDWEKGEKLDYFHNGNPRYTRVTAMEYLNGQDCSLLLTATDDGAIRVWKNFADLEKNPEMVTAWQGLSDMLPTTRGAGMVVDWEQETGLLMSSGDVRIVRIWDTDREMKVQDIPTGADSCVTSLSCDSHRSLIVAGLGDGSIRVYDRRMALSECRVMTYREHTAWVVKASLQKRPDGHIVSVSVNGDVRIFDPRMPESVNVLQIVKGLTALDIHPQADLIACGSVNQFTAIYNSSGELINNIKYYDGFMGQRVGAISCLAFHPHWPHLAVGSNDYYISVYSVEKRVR
T1 sequence (Q9BVC4 whole entry, looked up, other chains not shown): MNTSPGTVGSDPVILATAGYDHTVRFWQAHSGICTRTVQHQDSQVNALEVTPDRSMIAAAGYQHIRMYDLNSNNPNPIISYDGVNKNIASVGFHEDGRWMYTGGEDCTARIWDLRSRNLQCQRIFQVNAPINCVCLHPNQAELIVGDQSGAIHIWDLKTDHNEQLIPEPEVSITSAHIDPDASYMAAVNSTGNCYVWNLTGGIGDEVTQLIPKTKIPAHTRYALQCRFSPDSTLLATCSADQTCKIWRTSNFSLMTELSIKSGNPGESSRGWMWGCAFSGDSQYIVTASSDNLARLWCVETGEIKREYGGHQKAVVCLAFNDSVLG
Outline: (§1)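 ARPE-19 cells treated 4 h without starvation with increasing concentrations or DMSO. Basal mTORC1 activity measured by Western blot as phosphorylated P70/total P70, with DMSO set to 100%.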

mTORC1 (Homo sapiens) [11] = biological target: T1, mTORC1 (Homo sapiens); experiment: Inhibition of mTORC1 in human ARPE19 cells measured after 4 hrs by Western blot analysis; assay type: cell-based; conditions: ARPE-19, dose 10-50 µM; outline: as §1
mTORC1 (Homo sapiens) [12] = biological target: T1, mTORC1 (Homo sapiens); experiment: Inhibition of mTORC1 in human ARPE19 cells assessed as decrease in P70/total P70 phosphorylation level at 10 uM measured after 4 hrs by Western blot analysis; assay type: cell-based; conditions: ARPE-19; outline: as §1
ARPE-19 [13] = experiment: Induction of autophagy in human ARPE-19 cells assessed as LC3 level at 25 uM measured after 4 hrs under starvation/refeed condition by immunofluorescence analysis; assay type: functional, cell-based
Outline: (§2)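 ARPE-19 cells starved 4 h in EBSS, then refed 1 h in complete medium containing 25 μM compound or DMSO. LC3 punctae imaged by immunofluorescence, with CD63 co-stain.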

ARPE-19 [14] = experiment: Induction of autophagy in human ARPE-19 cells assessed as LC3 accumulation at 25 to 50 uM measured after 4 hrs under refeed condition by immunofluorescence analysis; assay type: functional, cell-based; conditions: dose 25-50 µM
ARPE-19 [15] = experiment: Induction of autophagy in human ARPE-19 cells assessed as appearance of LC3 non-uniformed shapes at 25 uM pretreated for 30 mins with cells followed by incubation for 4 hrs under starvation condition by immunofluorescence analysis; assay type: functional, cell-based; conditions: time 4.5 hrs
Outline: (§3)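 ARPE-19 cells starved 4 h in EBSS with 25 μM compound or DMSO. LC3-labeled structures imaged by immunofluorescence, with CD63 as late endosomal/lysosomal marker.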

ARPE-19 [16] = experiment: Induction of autophagy in human ARPE-19 cells assessed as LC3 enlarged structures at 25 uM pretreated for 30 mins with cells followed by incubation for 4 hrs under starvation condition by immunofluorescence analysis; assay type: functional, cell-based; conditions: time 4.5 hrs; outline: as §3
ARPE-19 [17] = experiment: Induction of autophagy in human ARPE-19 cells assessed as decrease in LC3-2/actin ratio at 10 uM pretreated for 30 mins with cells followed by incubation for 4 hrs under starvation condition by Western blot analysis; assay type: functional, cell-based; conditions: time 4.5 hrs
Outline: (§4)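 ARPE-19 cells pretreated 30 min at 10 μM (or DMSO). Then 4 h with compound in EBSS starvation medium, or in EBSS with 100 nM bafilomycin. LC3-II/actin quantified by Western blot as fold of DMSO control, n = 3.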

ARPE-19 [18] = experiment: Induction of autophagy in human ARPE-19 cells assessed as decrease in LC3-2/actin ratio at 10 uM pretreated for 30 mins with cells followed by incubation for 4 hrs under starvation condition in presence of bafilomycin by Western blot analysis; assay type: functional, cell-based; conditions: time 4.5 hrs; outline: as §4
[19] = Metabolic stability in mouse plasma assessed as parent compound remaining measured after 24 hrs by LC-MS/MS analysis; assay type: ADME, cell-free; conditions: read-out: Stability
[20] = Metabolic stability in human plasma assessed as parent compound remaining measured after 24 hrs by LC-MS/MS analysis; assay type: ADME, cell-free; conditions: read-out: Stability
mTORC1 (Homo sapiens) [21] = biological target: T1, mTORC1 (Homo sapiens); experiment: Inhibition of mTORC1 reactivation in human ARPE-19 cells assessed as reduction of 4E-BP1 phosphorylation at 10 uM preincubated for 4 hrs under starvation/refeed condition measured after 1 hr in complete medium by Western blot analysis; assay type: cell-based; conditions: time 5.0 hrs
Outline: (§5)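 ARPE-19 cells starved 4 h in EBSS, then refed 1 h in complete medium with 10 μM compound or DMSO. mTORC1 reactivation read by Western blot as phosphorylation of P70 and 4EBP1.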

mTORC1 (Homo sapiens) [22] = biological target: T1, mTORC1 (Homo sapiens); experiment: Inhibition of mTORC1 reactivation in human ARPE-19 cells assessed as reduction of P70 phosphorylation at 10 uM preincubated for 4 hrs under starvation/refeed condition measured after 1 hr in complete medium by Western blot analysis; assay type: cell-based; conditions: time 5.0 hrs; outline: as §5
ARPE-19 [23] = experiment: Induction of autophagy in human ARPE-19 cells assessed as appearance of abnormal punctae at 25 uM measured after 1 hr under starvation/refeed condition by immunofluorescence analysis; assay type: functional, cell-based; outline: as §2
mTORC1 (Homo sapiens) [24] = biological target: T1, mTORC1 (Homo sapiens); experiment: Inhibition of mTORC1 reactivation in human ARPE-19 cells at 25 to 50 uM preincubated for 4 hrs under starvation/refeed condition measured after 1 hr in complete medium by Western blot analysis; assay type: cell-based; conditions: dose 25-50 µM, time 5.0 hrs
ARPE-19 [25] = experiment: Inhibition of autophagy in human ARPE-19 cells assessed as fold decrease in LC3 turnover at 10 uM pretreated for 30 mins with cells followed by incubation for 4 hrs under starvation condition by Western blot analysis; conditions: time 4.5 hrs

For `CNC(=O)c1cccc(Cn2nc(C)c(NC(=O)c3ccc(COc4ccc(Cl)cc4)cc3)c2C)c1`, the EC50 (MIA PaCa-2) was 4.2 µM.
In the case of `Cc1nn(Cc2cccc(C(=O)N(C)C)c2)c(C)c1NC(=O)c1ccc(COc2ccccc2)cc1`, the EC50 (MIA PaCa-2) is reported as 6.4 µM.
Compound `Cc1nn(Cc2ccccc2C(N)=O)c(C)c1NC(=O)c1ccc(COc2ccccc2)cc1` has an EC50 (MIA PaCa-2) of 42 µM.
Work on `CNC(=O)c1cccc(Cn2nc(C)c(NC(=O)c3ccc(COc4ccc(C(F)(F)F)cc4)cc3)c2C)c1` yielded an EC50 (MIA PaCa-2) of 0.8 µM, a remaining at 6 h [1] of 91% and a remaining at 6 h [2] of 99%. For the same compound, the half-life at 1 µM [3] was 1 h, the solubility thermodynamic at 48 h [4] was 67.3 µM (≈ 36.1 µg/mL) and the EC50 at 72 h [5] was 47.9 µM. For the same compound, the Activity (ARPE-19 [6]) was “Active”, the Activity (ARPE-19 [7]) was “Active” and the “fold change (FC)” value (ARPE-19 [8]) was 2.7. For the same compound, the Activity (ARPE-19 [9]) was “inactive”, the inhibition (mTORC1 (Homo sapiens) [10]) was 46% and the inhibition (mTORC1 (Homo sapiens) [11]) was “Dose-Dependent Effect”. The inhibition (mTORC1 (Homo sapiens) [12]) was “Active”, the Activity (ARPE-19 [13]) was “Active” and the Activity (ARPE-19 [14]) was “Active”. For the same compound, the Activity (ARPE-19 [15]) was “Active”, the Activity (ARPE-19 [16]) was “Active” and the Activity (ARPE-19 [17]) was “Active”. The Activity (ARPE-19 [18]) was “inactive”, the remaining at 24 h [19] was 77% and the remaining at 24 h [20] was 100%. For the same compound, the Activity (mTORC1 (Homo sapiens) [21]) was “inactive”, the Activity (mTORC1 (Homo sapiens) [22]) was “inactive” and the Activity (ARPE-19 [23]) was “Active”. For the same compound, the inhibition (mTORC1 (Homo sapiens) [24]) was “Active” and the “fold change (FC)” value (ARPE-19 [25]) was 1.2.
For `CNC(=O)c1cccc(Cn2nc(C)c(NC(=O)c3ccc(COc4ccccc4OC)cc3)c2C)c1`, the EC50 (MIA PaCa-2) was 8.5 µM.
`CNC(=O)c1cccc(Cn2nc(C)c(NC(=O)c3ccc(COC4CCCCC4)cc3)c2C)c1` showed an EC50 (MIA PaCa-2) of 14 µM.
For `Cn1cnc(N)c2ncnc1-2` [3-METHYLADENINE], the EC50 (MIA PaCa-2) was > 100 µM.
